STAT1 inh: STAT1 signaling inhibitors, primary screen, cell-based, HTS, luciferase reporter; inhibition, % at 5.5 µM; hit rate 0.35% among 200,000; NIH 3T3 STAT1-luciferase reporter, IFN-gamma, luminescence;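 active means inhibition above a set limit, the mean inhibition across all tested compounds plus 3 SD, cut at about 34% in these data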
STAT1 activator: STAT1 signaling activators, primary screen, cell-based, HTS, luciferase reporter; hit rate 2.6% among 200,000; activation (% of control), % at 5.5 µM; NIH 3T3 STAT1-luciferase reporter, IFN-gamma, luminescence; 100% = IFN-gamma alone, no compound;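 active means activation above the screen-wide mean activation plus 3 SD, cut at about 130% in these data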
APP 5'UTR act: activators of APP 5'UTR luciferase reporter, primary screen, SH-SY5Y cells; SH-SY5Y APP 5'UTR luciferase reporter, luminescence; zero percent = DMSO vehicle wells; activation, % at 2 µM; hit rate 1% among 190,000;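 active means activation above a set limit, based on mean plus 3 SD of controls, cut at about 140% in these data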
NF-kB expr up: activators of NF-kB expression in neurons, primary screen, cell-based, HTS; human neuronal cells, NF-kB reporter expression; active compounds read high; fold change at 12.5 µM; hit rate 1.6% among 190,000; in the data active means fold change above about 3.3
STAT3 activator: IL-6 driven STAT3 reporter potentiators, primary screen, U3A cells, luciferase, luminescence, MLSCN library; hit rate 0.91% among 190,000; IL-6 STAT3-luciferase reporter; 100% = signal with IL-6 EC80 alone; activation (% of control), % at 5.6 µM;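 active means activation above the screen-wide mean of compound activation plus 3 SD, cut at about 130% in these data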
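Material: human U3A cells carrying STAT3-luciferase construct. Measured by: reporter luminescence signal. Timing: compound 1 h, then IL-6 6 h at 37 °C.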
STAT3 blocker: IL-6 driven STAT3 reporter inhibitors, primary screen, U3A cells, luciferase, luminescence, MLSCN library. IL-6 STAT3-luciferase reporter; host cell line lacks STAT1. inhibition, % at 5.5 µM. hit rate 0.89% among 190,000. AID 862, 2007;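 active means inhibition above the mean inhibition across all screened compounds plus 3 SD, cut at about 44% in these data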
Of the large screens only hits and unclear results are named; the others gave an inactive call. This is a sample that favours compounds with a hit; in the whole collection about 5.1% have one here.

CS(=O)(=O)c1ccc(S(=O)CC(=O)Oc2ccc(Cl)cc2)c([N+](=O)[O-])c1 (centres undefined)	STAT3 activator 134.6
COc1cc(OC)c(OC)cc1/C=N/n1c(C)nnc1C	none
COc1ccc(N2C(=O)C3CCCN3C2c2ccccc2OC)cc1 (centres undefined)	none
CCOC(=O)c1sc(Nc2nc3c(OC)cccc3s2)nc1C	STAT3 activator 135.7
Cc1csc(Nc2ccc(Cl)cc2)n1	STAT1 activator 138
Cc1cc(C)c2cc(C#N)c(NCCCNC(=O)CCC(=O)O)nc2c1	none
Cc1ccc(N2Cc3ccccc3C2=S)cc1	STAT1 activator 136, APP 5'UTR act 201, NF-kB expr up 6.8
CC1Cc2ccccc2N1C(=O)CSc1ncc(-c2ccc(F)cc2)n1C (centres undefined)	STAT1 activator 133.1
CC(=O)/C(=N/Nc1ccc(C)cc1)Sc1nnc(CCc2ccccc2)n1-c1ccccc1	NF-kB expr up 4.4
N#C/C(=C\c1ccc([N+](=O)[O-])cc1)c1ccccn1	STAT1 activator 131.8
C/C(=N\NC(=S)NCc1ccccc1)c1ccccc1F	none
O=C(NCCC1=CCCCC1)C1CCCN(S(=O)(=O)c2cccnc2)C1 (centres undefined)	none
Cc1ccc2c(CN3C(=O)NC(C)(c4ccc5c(c4)OCO5)C3=O)cc(=O)oc2c1 (centres undefined)	none
CCN(CC)c1ccc(/C=N/NC(=S)NC)c(O)c1	NF-kB expr up 5.9
Cc1ccc(S(=O)(=O)C2(C(=O)N3CCCC(C)C3)CC2)cc1 (centres undefined)	none
CN(C)c1ccc(/C=C(\C#N)c2ccccn2)cc1	STAT1 inh 54.2, STAT3 blocker 98.9
Cc1ccc(NC(=O)c2ccc3snnc3c2)cc1	STAT1 activator 147
COc1ccc(CNC(=O)c2noc3c2CCCCC3)cc1	none
COc1ccc(-c2nn(-c3ccccc3)cc2CO)cc1	none
CCOC(=O)Cc1csc(SCC(=O)Nc2cc(Cl)ccc2Oc2ccccc2)n1	none
CCC1C(=O)n2nc(-c3ccccc3)cc2N=C1C (centres undefined)	STAT1 activator 137.5
COc1ccc(/C=N/NC(=O)c2ccccc2Cl)cc1CSc1nc2ccccc2s1	none
CC(C)OC(=O)CC(=O)CSc1nc2c(c(-c3cccs3)c1C#N)CCC2	none
CCOC(=O)c1cnn(-c2ccccc2)c1NC(=O)CCl	none
Cc1ccnc(N2C(=O)c3ccccc3C2O)c1 (centres undefined)	APP 5'UTR act 152.7
Cc1cc(C(=O)NCCCN2CCCC2=O)cs1	none
O=C(/C=C/c1ccc2c(c1)OCO2)Nc1ccc(Cl)cn1	STAT1 activator 132, APP 5'UTR act 162
CCOc1ncccc1C(=O)N1CCN(c2cc(Cl)ccc2C)CC1	none
Cc1csc(SCC(=O)NC(=O)C2CCCCC2)n1	APP 5'UTR act 139.0
CCOc1ccc(OCc2cccc(C(=O)N/N=C/c3cccnc3)c2)cc1	STAT1 inh 62.3, STAT3 blocker 95.5
O=C(N/N=C/c1ccc([N+](=O)[O-])o1)c1cc(-c2cccc(Br)c2)nc2ccccc12	none
CN(C)c1ccc(C(=O)N2CC(=O)N(CCc3ccccc3)C(=O)C2)cc1	none
O=C1/C(=C\c2ccc([N+](=O)[O-])cc2)CCc2ccccc21	APP 5'UTR act 135.6
C=CCNc1nc(Nc2ccccc2F)nc(OCC)n1	STAT1 activator 142.5
CCOc1ccc(NC(=O)/C=C/c2ccccc2)c([N+](=O)[O-])c1	STAT1 activator 131
Oc1ccc(-c2csc(NCc3ccco3)n2)cc1	NF-kB expr up 3.67
CCN(CC)CCN(CC(=O)N(C1CCCCC1)C1CCCCC1)C(=O)c1cccnc1	none
CC(C)Cc1ccc(/C=C/C(=O)N2CCOCC2)cc1	STAT1 activator 146, NF-kB expr up 3.8
CC(C)(C)NC(=O)COC(=O)/C=C/c1ccccc1[N+](=O)[O-]	none

Screening results as filed in PubChem BioAssay.
